Screening results: PubChem BioAssay, several laboratories
KCNQ1 pot – potentiators or activators of human KCNQ1 potassium channel | P51787 | CHO-K1 KCNQ1, thallium flux FluxOR fluorescence; active compounds read high | B-score at 10 µM | 310,000 compounds, 0.35% hits | AID 2648;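 active = fluorescence ratio B-score, a plate-corrected score, at least three library SD, with initial intensity B-score within 5 SD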
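assay system = KCNQ1-transfected CHO-K1 cells | medium = assay buffer with matched DMSO | probe or stimulus = depolarizing K+/Tl+ stimulus, K2SO4 and Tl2SO4 each 12.5 mM in 5x stock | dosing = single dose | incubation = dye 90 min, compound 20 min, room temperature | detection = kinetic FluxOR fluorescence, 10 s baseline plus 110 s post-stimulus | evaluation = ratio B score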
KCNK9 inh – inhibitors of human KCNK9 two-pore domain potassium channel. Q9NPC2. HEK293 KCNK9, FluxOR thallium flux fluorescence; active compounds read low. B-score at 10 µM. 310,000 compounds, 1.2% hits;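 active = ratio B-score over 3 SD below the library mean, with starting fluorescence within 5 SD of its mean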;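 note: negative B-score means less thallium flux so channel inhibition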
Target sequence (Q9NPC2 whole entry, looked up, the tested form may be a part): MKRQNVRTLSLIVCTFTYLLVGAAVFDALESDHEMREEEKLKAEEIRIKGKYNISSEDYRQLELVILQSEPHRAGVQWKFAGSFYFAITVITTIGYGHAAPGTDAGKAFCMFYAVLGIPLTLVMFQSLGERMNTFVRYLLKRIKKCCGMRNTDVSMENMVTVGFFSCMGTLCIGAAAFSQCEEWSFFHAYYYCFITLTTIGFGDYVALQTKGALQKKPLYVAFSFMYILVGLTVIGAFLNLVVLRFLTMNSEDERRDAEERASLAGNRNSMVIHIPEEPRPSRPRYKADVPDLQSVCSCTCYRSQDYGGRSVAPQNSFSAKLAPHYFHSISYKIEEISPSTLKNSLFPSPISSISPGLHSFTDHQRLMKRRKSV
KCNK3 block – human KCNK3 channel inhibition, primary screen; O14649; CHO-KCNK3 thallium flux, FluxOR fluorescence; active compounds read low; B-score at 10 µM; 340,000 compounds, 0.84% hits;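 active = B-score under library mean minus 4 SD, starting fluorescence ratio at most library mean plus 5 SD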;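 note: more negative B-score means stronger inhibition of thallium flux through KCNK3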
Target sequence (O14649 whole entry, looked up): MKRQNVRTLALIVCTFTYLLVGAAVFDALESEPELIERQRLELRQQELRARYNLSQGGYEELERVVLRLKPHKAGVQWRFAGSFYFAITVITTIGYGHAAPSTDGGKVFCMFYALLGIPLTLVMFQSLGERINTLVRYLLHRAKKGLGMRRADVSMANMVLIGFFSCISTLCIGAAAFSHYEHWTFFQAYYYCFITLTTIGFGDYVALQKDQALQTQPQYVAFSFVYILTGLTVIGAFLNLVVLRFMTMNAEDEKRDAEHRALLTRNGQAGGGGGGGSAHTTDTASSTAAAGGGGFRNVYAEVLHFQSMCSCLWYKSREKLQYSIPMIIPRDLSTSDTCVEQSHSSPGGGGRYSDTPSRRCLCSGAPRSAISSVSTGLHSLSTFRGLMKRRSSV
KCNQ1 inh – inhibitors of human KCNQ1 potassium channel | 310,000 compounds, 1.3% hits | CHO-K1 KCNQ1, FluxOR thallium flux fluorescence; active compounds read high | P51787 | AID 2642 | B-score at 10 µM;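 active = compounds whose thallium flux B-score, printed positive for inhibition, exceeds three library SD while starting fluorescence stays within three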;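 note: channel opened by potassium depolarization with thallium stimulus after 20 min compound exposure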
KCC2 mod – modulators of human KCC2 chloride dependent transport | KCC2 cells, thallium flux FluoZin-2 fluorescence | B-score of Tl+ flux slope (higher = more flux/activation; lower = inhibition) at 10 µM | Q9H2X9 | AID 1456 | 190,000 compounds, 2.2% hits;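 active = thallium flux slope and its plate-corrected score both differing from the plate sample mean at a set confidence after two filtering rounds, in either direction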;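 note: slope of fluorescence scaled to starting intensity during 10 to 20 s after thallium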
hERG rescue – shields human hERG channel from block by proarrhythmic agents. Q12809. CHO-hERG, FluxOR thallium flux, dofetilide IC70 present. activation (rescue from dofetilide block), less the hit threshold, % at 10 µM. 310,000 compounds, 0.51% hits;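 active = activation above the mean of controls blocked by dofetilide plus 5 SD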;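 note: thallium influx through hERG after potassium depolarization seen as dye fluorescence rise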
KCC2 sec1 – KCC2 (human) modulation, secondary assay; shares compounds with KCC2 mod; HEK293-KCC2, thallium flux, FluoZin2 fluorescence; active compounds read high; normalised thallium flux (F/F0 slope) at 10 µM; 3,700 compounds, 15% hits;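 active = thallium flux slope above the same plate's solvent-only control mean plus 3 SD; inconclusive = the two replicate wells disagree; inactive = no significant difference from solvent-only control wells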
KCC2 bumet counter – bumetanide-insensitive thallium flux in KCC2 cells with ouabain, counter-screen; shares compounds with KCC2 mod; 3,700 compounds, 49% hits; normalized thallium flux at 10 µM; HEK293-KCC2 + bumetanide/ouabain, thallium flux FluoZin2; active compounds read high;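 active = thallium entry rate above the same plate's blocked-transporter control wells by more than 3 SD; inconclusive = the two repeat wells disagree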;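 note: raw slope of fluorescence over initial fluorescence between 10 and 20 s after thallium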
KCC2 secondary2 – confirmation of human KCC2 transport modulators; normalized thallium flux at 10 µM; AID 1715; shares compounds with KCC2 mod; HEK293-KCC2, thallium flux FluoZin2 fluorescence; actives lie on both sides; F/F0 rise rate, 10–20 s post-thallium; 3,700 compounds, 23% hits;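 active = thallium flux slope more than 3 SD above or below the plate's solvent-only control mean, mostly below; inconclusive = the two repeat wells disagreed; inactive = no significant shift from solvent-only controls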
HEK counter1 – counter-screen for KCC2 modulators: effect in parental HEK293 cells; shares compounds with KCC2 mod; 3,700 compounds, 46% hits; thallium flux rate (normalised fluorescence) at 10 µM; thallium flux FluoZin2, ouabain; baseline-ratio fluorescence slope, 10–20 s after thallium;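 active = thallium flux rate significantly above the same plate's solvent-only control wells, beyond their mean plus 3 SD; inconclusive = the two replicate wells gave conflicting results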
KCC2 retest ouab – modulates human KCC2 on retest with ouabain; shares compounds with KCC2 mod; HEK293-KCC2, thallium flux FluoZin2 fluorescence; bidirectional: low = inhibitor, high = activator; raw Tl+ flux slope (below DMSO = inhibition, above = activation) at 10 µM; 3,700 compounds, 48% hits; AID 1717;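 active = thallium flux slope beyond 3 SD from same-plate DMSO control mean in most replicates, usually higher, sometimes lower; inconclusive = repeat tests gave conflicting results; inactive = no significant difference from controls in most replicates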;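 note: slope of initial-normalized fluorescence between seconds 10 and 20 after thallium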
HEK counter2 – acts in parental HEK cells, second KCC2 counter-screen | shares compounds with KCC2 mod | HEK293 parental, thallium flux FluoZin-2 fluorescence slope | thallium flux slope at 10 µM | 3,700 compounds, 33% hits;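 active = thallium flux slope above the same plate's solvent-control mean plus 3 SD in both duplicate wells; inconclusive = duplicate wells that disagreed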;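 note: run without ouabain in cells lacking the KCC2 cotransporter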
Each line names hits and unclear results; the compound was inactive in the other large screens (follow-up assays come after a bar, where shown). The list is not random: actives were taken first. Their share in the collection is about 4.1%.

COc1ccc(-c2csc(NC(=S)NC(=O)c3ccco3)n2)cc1	KCNQ1 pot 8 (no result: KCC2 mod) | KCC2 sec1 inactive | KCC2 bumet counter 0.016 | KCC2 secondary2 0.043 | HEK counter1 0.024 | KCC2 retest ouab 0.028 | HEK counter2 0.023
Cc1nn(-c2ccc(F)cc2)c(Cl)c1/C=C(\CCC(=O)O)c1nc2ccccc2s1	KCC2 mod -9.4 | KCC2 sec1 inconclusive | KCC2 bumet counter inconclusive | KCC2 secondary2 0.018 | HEK counter1 0.0059 | KCC2 retest ouab 0.0093 | HEK counter2 inconclusive
O=[N+]([O-])c1ccc(NC2CCN(Cc3ccccc3)CC2)c([N+](=O)[O-])c1	KCC2 mod -5.2 | KCC2 sec1 inactive | KCC2 bumet counter inactive | KCC2 secondary2 0.0222 | HEK counter1 inactive | KCC2 retest ouab inconclusive | HEK counter2 inactive
O=S(=O)(c1ccc(F)cc1)N1CCC(O)(c2ccc3c(c2)OCO3)CC1	KCC2 mod -4.33 | KCC2 sec1 inactive | KCC2 bumet counter inactive | KCC2 secondary2 inactive | HEK counter1 inactive | KCC2 retest ouab 0.0151 | HEK counter2 inactive
C=CCn1c(SCC(=O)c2ccc(F)cc2)nnc1-c1ccc2c(c1)OCO2	KCC2 mod -3.72 | KCC2 sec1 inactive | KCC2 bumet counter inactive | KCC2 secondary2 inactive | HEK counter1 inactive | KCC2 retest ouab 0.0154 | HEK counter2 inactive
C=CCNC(=S)Nc1sc2c(c1C(=O)OCC)CC(C(C)C)OC2 (configuration not stated)	KCNQ1 pot 48, KCC2 mod 32
COc1cccc2cc(C(=O)OCc3ccccc3)c(=O)oc12	none (no result: KCC2 mod)
O=c1cc(C(F)(F)F)oc2c1ccc1ccccc12	none
CC(C)n1c(=S)[nH]c2cc(Cl)ccc21	KCC2 mod 28 | KCC2 sec1 0.016 | KCC2 bumet counter 0.09 | KCC2 secondary2 inactive | HEK counter1 0.03 | KCC2 retest ouab 0.039 | HEK counter2 0.015
Cc1cnc(C(=O)OC(C)C(=O)Nc2ccccc2-c2ccccc2)cn1 (configuration not stated)	none (no result: KCC2 mod)
COc1ccc(-n2c(SCC(=O)N3CCN(c4ccccc4)CC3)nc3c(c2=O)SCC3)cc1	KCC2 mod -7.3 | KCC2 sec1 inactive | KCC2 bumet counter inactive | KCC2 secondary2 0.024 | HEK counter1 inconclusive | KCC2 retest ouab 0.012 | HEK counter2 inactive
O=C(NCCCN1C(=O)c2ccccc2C1=O)OCc1ccccc1	none (no result: KCNQ1 pot, KCNK9 inh, KCNQ1 inh, KCC2 mod, hERG rescue)
CCOC(=O)C1CCCN(C(=O)CCCn2nc(C)n3c(cc4sccc43)c2=O)C1 (configuration not stated)	KCC2 mod -4.24 | KCC2 sec1 inactive | KCC2 bumet counter 0.00876 | KCC2 secondary2 inactive | HEK counter1 inactive | KCC2 retest ouab inactive | HEK counter2 inactive
CC1CCCCN1S(=O)(=O)c1ccc(C(=O)Nc2nnc(-c3ccccc3Cl)o2)cc1 (configuration not stated)	KCC2 mod 17.1 | KCC2 sec1 0.0141 | KCC2 bumet counter 0.053 | KCC2 secondary2 inactive | HEK counter1 inconclusive | KCC2 retest ouab 0.0417 | HEK counter2 inconclusive
COc1ccc2c(C)cc(SCC(=O)Nc3ccc(Cl)cn3)nc2c1	none
CCOc1cc(/C=N/NC(=O)CN(CCc2ccccc2)S(=O)(=O)c2ccc(NC(C)=O)cc2)ccc1O	KCC2 mod -6.4 | KCC2 sec1 inactive | KCC2 bumet counter inactive | KCC2 secondary2 inactive | HEK counter1 inactive | KCC2 retest ouab inconclusive | HEK counter2 inactive
O=C(O)CC(NC(=O)Cc1ccc(Cl)cc1)c1ccco1 (configuration not stated)	KCC2 mod -3.4 (no result: KCNK3 block) | KCC2 sec1 inactive | KCC2 bumet counter inactive | KCC2 secondary2 inactive | HEK counter1 inactive | KCC2 retest ouab inactive | HEK counter2 inactive
CC(C)CCCC(C)NC(=O)c1cc(S(=O)(=O)N2CCCCC2)ccc1N1CCOCC1 (configuration not stated)	none (no result: KCNQ1 pot, KCNK9 inh, KCNQ1 inh, KCC2 mod, hERG rescue)
CC(C)CCNC(=O)COC(=O)/C=C/c1ccc2ccccc2n1	KCC2 mod -3.95 | KCC2 sec1 inactive | KCC2 bumet counter inactive | KCC2 secondary2 0.0238 | HEK counter1 inactive | KCC2 retest ouab 0.0135 | HEK counter2 inactive
c1coc(CNc2c3c(nc4ccccc24)CCC3)c1	KCC2 mod 7.31 | KCC2 sec1 inactive | KCC2 bumet counter inactive | KCC2 secondary2 inactive | HEK counter1 0.00651 | KCC2 retest ouab 0.0162 | HEK counter2 inactive
Cc1ccc(-c2nc3cc(NC(=O)C(C)C)ccc3o2)cc1	none
O=C(c1cc2ccccc2oc1=O)N1CCN(S(=O)(=O)c2ccccc2)CC1	none (no result: KCC2 mod)
Cc1cccc(NC(=O)CSCC(=O)Nc2ccc(S(=O)(=O)N3CCCC3)cc2)c1	none (no result: KCC2 mod)
Cc1[nH]n(C(N)=S)c(=O)c1N=Nc1cc(-c2ccc(Br)cc2)[nH]n1	KCC2 mod -6.93 | KCC2 sec1 inactive | KCC2 bumet counter inactive | KCC2 secondary2 inactive | HEK counter1 0.00556 | KCC2 retest ouab 0.0108 | HEK counter2 inactive
CC(CCc1ccccc1)NC(=S)NC(=O)c1ccco1 (configuration not stated)	KCNQ1 pot 24, KCC2 mod 103, hERG rescue 25 | KCC2 sec1 0.035 | KCC2 bumet counter 0.09 | KCC2 secondary2 0.07 | HEK counter1 0.07 | KCC2 retest ouab 0.076 | HEK counter2 0.068
COc1cc(OC)cc(-c2c(C#Cc3ccsc3)c3cc(-c4ccc5c(c4)OCO5)ccc3n2C)c1	none (no result: KCNQ1 pot, KCNK9 inh, KCNQ1 inh, KCC2 mod, hERG rescue)
COc1ccc(-c2nc(SC(C)C(=O)NC3CC3)n[nH]2)cc1 (configuration not stated)	none (no result: KCNQ1 pot, KCNK9 inh, KCNQ1 inh, KCC2 mod, hERG rescue)
COc1cc2cncc(Cc3ccc(Cl)cc3)c2cc1OC	none (no result: KCNQ1 pot, KCNK9 inh, KCNQ1 inh, KCC2 mod, hERG rescue)
CCCCNC(=O)CSc1nc2ccc(N3CCOCC3)cc2c(=O)n1CCc1ccccc1	none
O=C(/C=C/NNC(=O)c1ccc(Cl)cc1)c1ccccc1	none
O=C(N/N=C/c1ccc(Br)s1)c1cccs1	KCC2 mod 112 | KCC2 sec1 0.014 | KCC2 bumet counter 0.086 | KCC2 secondary2 inactive | HEK counter1 0.04 | KCC2 retest ouab 0.049 | HEK counter2 0.034
